The text below walks through data of ChEMBL document CHEMBL4130570, “Characteristic α-Acid Derivatives from Humulus lupulus with Antineuroinflammatory Activities” (J Nat Prod, 2017).

Calls of active or inactive are those of the source. The calls are words filed in the database; no cut-off is given here.

The subject of data set [1] is BV-2. Briefly: Cytotoxicity against mouse BV2 cells assessed as reduction in cell viability at 1 to 100 uM after 24 hrs by MTT assay. In kind it is cell-based. To be noted: bv-2, 24 h. The procedure, abridged: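 BV2 cells after 24 h treatment; supernatant removed, MTT 0.25 mg/mL added for 4 h at 37 °C, formazan dissolved in DMSO, absorbance read at 490 nm.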
Data set [2] concerns BV-2. In words: Antineuroinflammatory activity in mouse BV2 cells assessed as inhibition of LPS-induced nitric oxide production after 24 hrs by griess assay. To be noted: BV-2, 24 h. In kind it is functional, cell-based. The procedure, abridged:
(§1)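 BV2 microglia plated at 5 × 10^4 cells/well, exposed to compound (1, 3, 10, 30, 100 μM) together with LPS 100 ng/mL for 24 h. Nitrite in medium quantified by Griess reagent (1% sulfanilamide; 0.1% naphthylethylenediamine dihydrochloride, 2% phosphoric acid), 15 min at room temperature, absorbance 540 nm. Mean ± SE of three independent experiments.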
On the technique in general: Griess reagent forms a coloured azo dye with nitrite.

Data set [3] concerns BV-2. In words: Antineuroinflammatory activity in mouse BV2 cells assessed as inhibition of LPS-induced nitric oxide production at 100 uM after 24 hrs by griess assay. The data set is classed as functional, cell-based. The procedure, abridged:
as §1

Consider `CC(C)=CCc1c(O)c2c(c(C(=O)CC(C)C)c1O)O[C@@H](C(C)(C)O)C2`, for which the Activity entry in data set [1] is “Non-Toxic”.

As a reminder, the IC50 is the concentration needed to halve the response being measured. Take `CC(C)=CCc1c(O)cc(O)c2c(=O)cc(C(C)C)oc12`: the Activity entry in data set [1] is listed as “Non-Toxic”. Moreover, the IC50 in data set [2] was 21.4 µM.

Consider `CC(C)=CC[C@@]1(O)C(=O)C(C(=O)C(C)C)=C(O)C2=C1O[C@H](C(C)(C)O)C2`, for which the Activity result in data set [1] is listed as “Non-Toxic”.

As to `COc1ccc(/C=C/C(=O)c2c(O)cc(OC)c(CC=C(C)C)c2O)cc1`, in data set [1], the Activity result is “Non-Toxic”. Besides, in data set [2], the IC50 came to 57.7 µM.

Take `CC(C)=CCC1=C2O[C@H](C(C)(C)O)C[C@@]2(O)C(=O)C(C(=O)CC(C)C)=C1O`: in data set [1], the Activity entry is reported as “Non-Toxic”.

In the case of `CC1(C)C[C@@H](O)[C@@]23CC[C@H](O)[C@@](C)(CC[C@H]12)C3`, in data set [1], the Activity entry is “Non-Toxic”.

`CC(C)=CC[C@@]1(O)C(=O)C(C(=O)CC(C)C)=C(O)C2=C1O[C@H](C(C)(C)O)C2`: the Activity result in data set [1] is given as “Non-Toxic”.

With `CC(C)(O)[C@H]1C[C@@](C(=O)O)([C@H]2CC(=O)OC2(C)C)C(=O)O1`, the Activity result in data set [1] was “Non-Toxic”.

`CC(C)=CC[C@@]1(O)C(=O)C(C(=O)CC(C)C)=C(O)C2=C1OC(C)(C)[C@@H](O)C2`: the Activity entry in data set [1] was “Non-Toxic”.

Consider `CC(C)=CCc1c(O)c2c(c(C(=O)CC(C)C)c1O)O[C@H](C(C)(C)O)C2`, for which the Activity result in data set [1] was “Non-Toxic”.

In the case of `CC(C)=CCC1(CC=C(C)C)C(=O)C(O)=C(O)C1=O` [HULUPINIC ACID], the Activity entry in data set [1] is “Non-Toxic”.

Regarding `CC(C)=CC[C@@]1(O)C(=O)C(C(=O)C(C)C)=C(O)C2=C1OC(C)(C)[C@@H](O)C2`, the Activity entry in data set [1] is on record as “Non-Toxic”. In data set [3], the inhibition result is “Active”.

For `CC(C)=CC[C@@]1(O)C(=O)C(C(=O)CC(C)C)=C(O)C2=C1O[C@@H](C(C)(C)O)C2`, in data set [1], the Activity entry was “Non-Toxic”.

As to `COc1cc(O)c(CC=C(C)C)c2c1C(=O)C[C@@H](c1ccc(O)cc1)O2`, in data set [1], the Activity entry is listed as “Non-Toxic”. Further, the half-maximal inhibitory concentration (IC50) in data set [2] came to 19.5 µM.

For the compound `CC(C)=CC[C@@]1(O)C(=O)C(C(=O)CC(C)C)=C(O)C2=C1OC(C)(C)[C@H](O)C2`, the Activity entry in data set [1] was “Non-Toxic”.

Regarding `COc1cc(O)c(CC=C(C)C)c(O)c1C(=O)/C=C/c1ccc(O)cc1` [XANTHOHUMOL], the Activity result in data set [1] is on record as “Non-Toxic”. For the same compound, the IC50 in data set [2] stood at 7.92 µM.
